Reference: ChEMBL document CHEMBL2040755, “Diverse combinatorial design, synthesis and in vitro evaluation of new HEPT analogues as potential non-nucleoside HIV-1 reverse transcription inhibitors” (Eur J Med Chem, 2012)
In brackets after ≈: the same amount, converted by molar mass.

Key:
[1] = test system: Human immunodeficiency virus 1; test: Antiviral activity against HIV1 NL4-3 infected in human MT4 cells assessed as inhibition of virus-induced cytopathic effect after 5 days; assay type: functional, organism-based; settings: Human immunodeficiency virus 1, NL4-3, MT4, 120 h
Summary of the method: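 HIV-1 NL4-3 titered in MT-4 cells after acute infection. Infected cells were exposed to various concentrations of compound and grown 5 days. Protection from virus-induced cytopathic effect was read as viable cell number by tetrazolium (MTT) colorimetry, giving EC50.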

[2] = Cytotoxicity against human MT4 cells after 5 days by MTT assay; assay type: cell-based
Summary of the method: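 Uninfected MT-4 cells exposed to various compound concentrations and allowed to proliferate 5 days. Viable cells quantified by tetrazolium-based colorimetric (MTT) method to give CC50.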

[3] = Selectivity index, ratio of CC50 for human MT4 cells to EC50 for HIV1 NL4-3; assay type: toxicity, cell-based; settings: read-out: Ratio CC50/EC50
Summary of the method: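 SI taken as CC50 in uninfected MT-4 cells over EC50 against HIV-1 NL4-3. Both came from parallel 5-day MTT viability read-outs, in mock-infected and in infected cells exposed to various compound concentrations.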

[4] = test system: Human immunodeficiency virus 1; test: Ratio of HEPT EC50 to compound EC50 for HIV1 NL4-3; assay type: functional

Compound	EC50 [1]	CC50 at 120 h [2]	selectivity ratio [3]	Ratio EC50 [4]
C[Si](C)(C)CCOCn1c(Sc2ccccc2)cc(=O)[nH]c1=O	> 71 µM	> 25 µg/mL		
C[Si](C)(C)CCOCn1c(Sc2cccc(N)c2)cc(=O)[nH]c1=O	> 68 µM	> 25 µg/mL		
C[Si](C)(C)CCOCn1c(Sc2c(Cl)cccc2Cl)cc(=O)[nH]c1=O	> 25.2 µM	10.6 µg/mL (≈ 25.3 µM)		
C[Si](C)(C)CCOCn1c(Sc2cccc(Cl)c2)cc(=O)[nH]c1=O	> 30 µM	11.6 µg/mL (≈ 30.1 µM)		
CCOCn1c(Sc2ccccc2)cc(=O)[nH]c1=O	> 90 µM	> 25 µg/mL		
CCOCn1c(Sc2cccc(N)c2)cc(=O)[nH]c1=O	> 85 µM	> 25 µg/mL		
CCOCn1c(Sc2c(Cl)cccc2Cl)cc(=O)[nH]c1=O	> 72 µM	> 25 µg/mL		
CCOCn1c(Sc2cccc(Cl)c2)cc(=O)[nH]c1=O	> 80 µM	> 25 µg/mL		
Cc1ccc(C)c(Cn2c(Sc3ccccc3)cc(=O)[nH]c2=O)c1	> 74 µM	> 25 µg/mL		
Cc1ccc(C)c(Cn2c(Sc3cccc(N)c3)cc(=O)[nH]c2=O)c1	> 71 µM	> 25 µg/mL		
Cc1ccc(C)c(Cn2c(Sc3c(Cl)cccc3Cl)cc(=O)[nH]c2=O)c1	> 61 µM	> 25 µg/mL		
Cc1ccc(C)c(Cn2c(Sc3cccc(Cl)c3)cc(=O)[nH]c2=O)c1	> 67 µM	> 25 µg/mL		
Cc1c(Sc2cccc(N)c2)n(COCC[Si](C)(C)C)c(=O)[nH]c1=O	1.15 µM	> 25 µg/mL	> 57	
Cc1c(Sc2c(Cl)cccc2Cl)n(COCC[Si](C)(C)C)c(=O)[nH]c1=O	> 21.3 µM	9.2 µg/mL (≈ 21.2 µM)		
Cc1c(Sc2cccc(Cl)c2)n(COCC[Si](C)(C)C)c(=O)[nH]c1=O	> 24.9 µM	9.9 µg/mL (≈ 24.8 µM)		
CCOCn1c(Sc2cccc(N)c2)c(C)c(=O)[nH]c1=O	1.3 µM	> 25 µg/mL	> 63	

Compound	EC50 [1]	CC50 at 120 h [2]	selectivity ratio [3]	Ratio EC50 [4]
CCOCn1c(Sc2c(Cl)cccc2Cl)c(C)c(=O)[nH]c1=O	4.7 µM	> 25 µg/mL	> 15	
CCOCn1c(Sc2cccc(Cl)c2)c(C)c(=O)[nH]c1=O	0.046 µM	> 25 µg/mL	> 1670	67
Cc1ccc(C)c(Cn2c(Sc3ccccc3)c(C)c(=O)[nH]c2=O)c1	3.57 µM	> 25 µg/mL	> 20	
Cc1ccc(C)c(Cn2c(Sc3cccc(N)c3)c(C)c(=O)[nH]c2=O)c1	5.2 µM	> 25 µg/mL	> 13	
Cc1ccc(C)c(Cn2c(Sc3c(Cl)cccc3Cl)c(C)c(=O)[nH]c2=O)c1	> 59 µM	> 25 µg/mL		
Cc1ccc(C)c(Cn2c(Sc3cccc(Cl)c3)c(C)c(=O)[nH]c2=O)c1	0.868 µM	13.6 µg/mL (≈ 35.2 µM)	> 40	
CCOCn1c(Sc2ccccc2)c(C)c(=S)[nH]c1=O	1.9 µM	2.38 µg/mL (≈ 7.72 µM)	> 4	
CCOCn1c(Sc2cccc(Cl)c2)c(C)c(=S)[nH]c1=O	> 4.96 µM	1.7 µg/mL (≈ 4.96 µM)		
Cc1c(Sc2ccccc2)n(COCC[Si](C)(C)C)c(=O)[nH]c1=O	> 27.3 µM	9.9 µg/mL (≈ 27.2 µM)		
CCOCn1c(Sc2ccccc2)c(C)c(=O)[nH]c1=O	0.086 µM	> 25 µg/mL	> 1000	38
Cc1c(Sc2cccc(Cl)c2)n(COCCO)c(=O)[nH]c1=O	1.2 µM	> 25 µg/mL	> 60	
O=C1Nc2ccc(Cl)cc2[C@@](C#CC2CC2)(C(F)(F)F)O1 [EFAVIRENZ]		> 1 µg/mL		
Cc1c(Sc2ccccc2)n(COCCO)c(=O)[nH]c1=O [HEPT]	3.28 µM	> 25 µg/mL	> 25	
Cc1ccnc2c1NC(=O)c1cccnc1N2C1CC1 [NEVIRAPINE]		> 5 µg/mL		
Cc1cn([C@H]2C[C@H](N=[N+]=[N-])[C@@H](CO)O2)c(=O)[nH]c1=O [ZIDOVUDINE]	0.004 µM	> 1 µg/mL	> 1000	
